Screens (PubChem BioAssay)
In the library only some 2.1% were active in any assay of this set; here they are far more common.
DENV2 CPE: DENV2-induced cell death inhibition; DENV2-infected cells, cytopathic effect rescue, plate reader; CPE inhibition, % at 9.99 µM; 350,000 tested, 1.7% active; in the data active means CPE inhibition above about 20%, passing the limit was not always enough; inconclusive means no clear call, values can overlap the other calls; tested in BHK-21 cells
Cneo AK release: causes C. neoformans cell lysis; lysis activity, % at 15 µM; adenylate kinase release luminescence, 4 h; normalised: neutral wells 0, clomiphene wells 100; 360,000 tested, 0.2% active;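 active means mean lysis activity across replicates of at least 80%, whatever share of replicates individually reach that level; inactive means mean lysis activity below 80%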
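Schedule: static 4 h at 37 °C with compound, 1 h detection; system: C. neoformans cells; benchmarks: Clomiphene as positive control; buffer or medium: fresh YPD medium; measure: luminescence rise reflecting yeast cell lysis; measured by: luminescent adenylate kinase detection reagent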
XiGFP reactiv: X-chromosome reactivation activator; 360,000 tested, 0.055% active; activation, % at 7.58 µM; XiGFP mouse fibroblasts, % GFP-positive cells imaging, 3 d; cells co-treated with 5-aza-dC sensitizer; scaled so ellipticine positive control = 100%; AID 743238;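 active means mean normalized replicate activation at least 10% and every replicate at or above 10%; inconclusive means only one of the two criteria met; inactive means mean below 10% and not all replicates reach 10%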
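Material: XiGFP fibroblasts, SV40-immortalized. Buffer or medium: DMEM plus 5-aza-dC sensitizer. Compound: single concentration per compound, delivered by pin transfer. Times: 3 days compound exposure. Controls: ellipticine 6 µM.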
Statin myotox sup: protects C2C12 myotubes from simvastatin toxicity. 330,000 tested, 0.78% active. rescue of ATP level, % at 7.49 µM. ATP luminescence, 48 h; scaled: DMSO 0, geranylgeraniol control 100;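 active means mean ATP rescue above about 67%, or every replicate alone reaching that limit, limit read from the data, passing the limit was not always enough; inconclusive means no clear call, values can overlap the other calls; inactive means mean under the limit and some replicate under it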;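 further: myotubes were challenged with 10 µM simvastatin during compound exposure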
Each line names hits and unclear results; the compound was inactive in the other large screens.

O=C(C[C@H]1CC[C@@H]2[C@H](COC[C@H](O)CN2CCc2ccccc2)O1)NCc1ccc(Oc2ccccc2)cc1	none
N#C[C@H]1[C@@H](c2ccccc2-c2ccc(F)cc2)[C@H](CO)N1c1ncc(-c2ccccc2)s1	none (no result: Cneo AK release, Statin myotox sup)
CCC(=O)N1CC2(C1)[C@H](c1ccccc1)[C@H](CO)N2C(=O)c1cccnc1	DENV2 CPE 23.9 (no result: Cneo AK release, Statin myotox sup)
C[C@@H]1CN([C@@H](C)CO)C(=O)Cc2cc(NS(=O)(=O)c3ccc(Cl)cc3)ccc2O[C@H]1CN(C)Cc1ccc(Cl)c(Cl)c1	Statin myotox sup inconclusive
CC1Cc2nc(SCC(N)=O)n(C)c(=O)c2S1 (stereo unspecified)	Statin myotox sup 135
Cc1ccc(-n2ncc3c(=O)n(CC(=O)NCC4CCCO4)cnc32)cc1 (stereo unspecified)	none (no result: DENV2 CPE, XiGFP reactiv)
CCCS(=O)(=O)N1CCCC(C(=O)NCCN2CCC(Cc3ccccc3)CC2)C1 (stereo unspecified)	Statin myotox sup 117 (no result: DENV2 CPE, XiGFP reactiv)
COCCn1c(N)c(C(=O)Nc2sc3c(c2C(=O)OC)CCCC3)c2nc3ccccc3nc21	Statin myotox sup 99 (no result: DENV2 CPE, XiGFP reactiv)
O=C(C[C@H]1CC[C@H]2[C@@H](COC[C@@H](O)CN2C(=O)c2ccccc2)O1)NC1Cc2ccccc2C1	none
O=C(C[C@H]1C=C[C@@H](NC(=O)c2cccnc2)[C@H](CO)O1)NCc1ccncn1	none (no result: Cneo AK release, Statin myotox sup)
COc1ccc(C(=O)N/C(=C/c2cccs2)c2nc3ccccc3[nH]2)cc1OC	none (no result: Cneo AK release, Statin myotox sup)
C[C@@H](NC(=O)C[C@@H]1C[C@@H]2c3cc(NC(=O)C4CCOCC4)ccc3O[C@@H]2[C@@H](CO)O1)c1ccccc1	none
N#Cc1ccc(-c2ccc([C@@H]3[C@H]4CN(S(=O)(=O)c5ccccc5)CCCCN4[C@H]3CO)cc2)cc1	none (no result: Statin myotox sup)
Cc1ccc(S(=O)(=O)NC(=O)C2(C)CCN2C(=O)c2ccc(C(F)(F)F)nc2C)cc1 (stereo unspecified)	DENV2 CPE 51
CC(C)NC(=O)Nc1ccc2c(c1)C(=O)N([C@@H](C)CO)C[C@@H](C)[C@@H](CN(C)Cc1ccc(C(=O)O)cc1)O2	DENV2 CPE 25
COc1ccc(S(=O)(=O)Nc2ccc3c(c2)C(=O)N([C@@H](C)CO)C[C@H](C)[C@H](CN(C)Cc2ccncc2)OCCCC[C@H](C)O3)cc1	DENV2 CPE 106.4 (no result: Statin myotox sup)
O=C(c1ccco1)N(Cc1ccco1)c1ccc(O)cc1	Statin myotox sup 118.4 (no result: DENV2 CPE, XiGFP reactiv)
CO[C@@H]1CN(C)C(=O)c2ccc(NC(=O)Nc3c(C)noc3C)cc2OC[C@H](C)N(CCC(F)(F)F)C[C@H]1C	DENV2 CPE 36.7 (no result: Cneo AK release, Statin myotox sup)
CCCC(=O)Nc1ccc2c(c1)OC[C@@H](C)N(Cc1ccccn1)C[C@@H](C)[C@H](OC)CN(C)C2=O	Cneo AK release 94.4
Cc1cc2cc(C)c3nnc(SCC(=O)N4CCN(C(=O)c5ccco5)CC4)n3c2cc1C	none (no result: Cneo AK release, XiGFP reactiv, Statin myotox sup)
O=C(C[C@H]1CC[C@H]2[C@@H](COC[C@@H](O)CN2Cc2ccccc2F)O1)N1CCc2ccccc2C1	none
CCS(=O)(=O)Nc1ccc2c(c1)C(=O)N(C)C[C@@H](OC)[C@H](C)CN(C(=O)c1ccc3c(c1)OCO3)[C@H](C)CO2	none
COc1ccc(S(=O)(=O)N(C)C[C@H]2OCCCC[C@H](C)Oc3ccc(N(C)C)cc3C(=O)N([C@@H](C)CO)C[C@H]2C)cc1	none (no result: DENV2 CPE, Cneo AK release)
COc1ccc(NC(=O)Nc2ccc3c(c2)C(=O)N([C@H](C)CO)C[C@@H](C)[C@@H](CN(C)C(=O)Nc2c(C)noc2C)O3)cc1	none
CCC(=O)N1CCCCN2[C@@H](CO)[C@H](c3ccc(-c4ccc(F)cc4)cc3)[C@@H]2C1	DENV2 CPE 25
COc1cccc(NC(=O)[C@@H]2CCCN2S(=O)(=O)c2cccc3cccnc23)c1	none
COc1ccc(CN(C)C[C@H]2OCCCC[C@H](C)Oc3ccc(NC(=O)NC(C)C)cc3C(=O)N([C@@H](C)CO)C[C@@H]2C)cc1	none
C[C@@H]1CN([C@@H](C)CO)C(=O)c2cccc(N(C)C)c2O[C@H]1CN(C)C(=O)Nc1cccc2ccccc12	none
COc1ccc(NC(=O)Nc2ccc3c(c2)C(=O)N([C@@H](C)CO)C[C@@H](C)[C@H](CN(C)C(=O)Nc2cccc4ccccc24)O3)cc1	none
COCCNC(=O)C[C@@H]1C[C@H]2c3cc(NC(=O)C4CCOCC4)ccc3O[C@H]2[C@H](CO)O1	DENV2 CPE 24.2, Cneo AK release 109.1
Cc1nn(CC(=O)NCc2ccccc2)c(C)c1[N+](=O)[O-]	Statin myotox sup 84 (no result: DENV2 CPE, XiGFP reactiv)
C=CCOc1c(Cl)cc(Cl)cc1S(=O)(=O)NCCO	DENV2 CPE 76.7
CC(=O)n1cc(CO)c2ccccc21	DENV2 CPE 35 (no result: XiGFP reactiv)
CCC(C)c1ccc(NC(=O)NCCN2CCCCC2)cc1 (stereo unspecified)	DENV2 CPE 30
